How the values were obtained:
Escherichia coli [1] = assay: Antibacterial activity against Escherichia coli ATCC 8739 after 18 hrs; type: functional; settings: ATCC 8739, 18 h
Summary of the method: (§1)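 Broth microdilution in Nutrient Broth No. 2; stocks in ethanol diluted to 0.01–128 µg/ml (triclosan) or 0.25–256 µg/ml (glycosides). Overnight 37 °C NB2 cultures diluted 1 in 10^4 in saline and added to the dilutions. Incubation at 37 °C with agitation, OD read every 15 min; MIC is the lowest concentration preventing any OD rise after 18 h.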

Escherichia coli [2] = assay: Antibacterial activity against Escherichia coli ATCC 35218 after 18 hrs; type: functional; settings: ATCC 35218, 18 h; summary of the method: as §1
Escherichia coli [3] = assay: Antibacterial activity against Escherichia coli ATCC 10536 after 18 hrs; type: functional; settings: ATCC 10536, 18 h; summary of the method: as §1
[4] = system: Salmonella enterica subsp. enterica serovar Abony; assay: Antibacterial activity against Salmonella enterica subspecies enterica serotype Abony NCTC 6017 after 18 hrs; type: functional; settings: NCTC 6017, 18 h; summary of the method: as §1
Streptococcus viridans = assay: Antibacterial activity against Streptococcus viridans OCC 234 after 18 hrs; type: functional; settings: OCC 234, 18 h
Summary of the method: (§2)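 Broth microdilution in Nutrient Broth No. 2. Ethanol stocks were diluted in broth to 0.01–128 µg/ml for triclosan and 0.25–256 µg/ml for glycosides. Overnight 37°C NB2 cultures were diluted 1 in 10^4 in saline and added to the wells. Plates were incubated at 37°C with OD read every 15 min after agitation. MIC was the lowest concentration giving no OD increase at 18 h.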

Staphylococcus aureus [5] = assay: Antibacterial activity against Staphylococcus aureus ATCC 25923 after 18 hrs; type: functional; settings: ATCC 25923, 18 h; summary of the method: as §1
[6] = system: Staphylococcus epidermidis; assay: Antibacterial activity against Staphylococcus epidermidis ATCC 12228 after 18 hrs; type: functional; settings: ATCC 12228, 18 h; summary of the method: as §1
[7] = system: Staphylococcus haemolyticus; assay: Antibacterial activity against Staphylococcus haemolyticus OCC 2223 after 18 hrs; type: functional; settings: OCC 2223, 18 h; summary of the method: as §2
[8] = Antibacterial activity against Salmonella enterica subspecies enterica serotype Arizonae OCC 706 after 18 hrs; type: functional, Salmonella enterica subsp. enterica serovar Arizonae; settings: OCC 706, 18 h; summary of the method: as §1
Bacillus subtilis = assay: Antibacterial activity against Bacillus subtilis NCTC 10073 after 18 hrs; type: functional; settings: NCTC 10073, 18 h; summary of the method: as §1
Streptococcus pneumoniae = assay: Antibacterial activity against Streptococcus pneumoniae ATCC 49619 after 18 hrs; type: functional; settings: ATCC 49619, 18 h; summary of the method: as §2
Staphylococcus aureus [9] = assay: Antibacterial activity against Staphylococcus aureus ATCC 6538P after 18 hrs; type: functional; summary of the method: as §1
Escherichia hermannii = assay: Antibacterial activity against Escherichia hermannii 33650 after 18 hrs; type: functional; settings: Atlantibacter hermannii, 33650, 18 h; summary of the method: as §1
Klebsiella aerogenes = assay: Antibacterial activity against Enterobacter aerogenes ATCC 13048 after 18 hrs; type: functional; settings: ATCC 13048, 18 h; summary of the method: as §1
Citrobacter freundii = assay: Antibacterial activity against Citrobacter freundii OCC 851 after 18 hrs; type: functional; settings: OCC 851, 18 h; summary of the method: as §1
[10] = Antibacterial activity against Salmonella enterica subspecies enterica serotype Virchow NCTC 5742 after 18 hrs; type: functional, Salmonella enterica subsp. enterica serovar Virchow; settings: NCTC 5742, 18 h; summary of the method: as §1
Escherichia coli [11] = assay: Antibacterial activity against Escherichia coli NCTC 13216 after 18 hrs; type: functional; settings: NCTC 13216, 18 h; summary of the method: as §1
[12] = Antibacterial activity against Salmonella enterica subspecies enterica serotype Poona NCTC 4840 after 18 hrs; type: functional, Salmonella enterica subsp. enterica serovar Poona; settings: NCTC 4840, 18 h; summary of the method: as §1
Serratia marcescens = assay: Antibacterial activity against Serratia marcescens OCC 217 after 18 hrs; type: functional; settings: OCC 217, 18 h; summary of the method: as §1
Cronobacter sakazakii = assay: Antibacterial activity against Cronobacter sakazakii 29544 after 18 hrs; type: functional; settings: Cronobacter sakazakii, 29544, 18 h; summary of the method: as §1
Streptococcus agalactiae = assay: Antibacterial activity against Streptococcus agalactiae OCC 182 after 18 hrs; type: functional; settings: OCC 182, 18 h; summary of the method: as §2
[13] = Antibacterial activity against Salmonella enterica subspecies enterica serotype Pullorum OCC 273 after 18 hrs; type: functional, Salmonella enterica subsp. enterica serovar Pullorum; settings: OCC 273, 18 h; summary of the method: as §1
Enterococcus faecalis [14] = assay: Antibacterial activity against Enterococcus faecalis ATCC 29212 after 18 hrs; type: functional; settings: ATCC 29212, 18 h; summary of the method: as §1
[15] = Antibacterial activity against Salmonella enterica subspecies enterica serotype Dublin OCC 627 after 18 hrs; type: functional, Salmonella enterica subsp. enterica serovar Dublin; settings: OCC 627, 18 h; summary of the method: as §1
[16] = system: Staphylococcus epidermidis; assay: Antibacterial activity against Staphylococcus epidermidis ATCC 14990 after 18 hrs; type: functional; settings: ATCC 14990, 18 h; summary of the method: as §1
Escherichia coli [17] = assay: Antibacterial activity against Escherichia coli OCC 122 after 18 hrs; type: functional; settings: OCC 122, 18 h; summary of the method: as §1
Salmonella typhimurium = assay: Antibacterial activity against Salmonella enterica subspecies enterica serotype typhimurium ATCC 14028 after 18 hrs; type: functional, Salmonella enterica subsp. enterica serovar Typhimurium; settings: ATCC 14028, 18 h; summary of the method: as §1
Enterococcus faecalis [18] = assay: Antibacterial activity against Enterococcus faecalis ATCC 33186 after 18 hrs; type: functional; settings: ATCC 33186, 18 h; summary of the method: as §1
[19] = Antibacterial activity against Salmonella enterica subspecies enterica serotype Nottingham NCTC 7832 after 18 hrs; type: functional, Salmonella enterica subsp. enterica serovar Nottingham; settings: NCTC 7832, 18 h; summary of the method: as §1

Measured: MIC

OC[C@H]1O[C@@H](Oc2cc(Cl)ccc2Oc2ccc(Cl)cc2Cl)[C@H](O)[C@@H](O)[C@@H]1O
128 µg/mL: Streptococcus pneumoniae
256 µg/mL: Streptococcus viridans | Bacillus subtilis | Streptococcus agalactiae
16 µg/mL: [7] | Escherichia hermannii | Enterococcus faecalis [14] | Enterococcus faecalis [18]
64 µg/mL: Klebsiella aerogenes | Citrobacter freundii | Cronobacter sakazakii
8 to 64 µg/mL: Escherichia coli [1] | Escherichia coli [2] | Escherichia coli [3] | Escherichia coli [11] | Escherichia coli [17]
> 256 µg/mL: Serratia marcescens
8 to 16 µg/mL: [6] | [16]
4 to 8 µg/mL: Staphylococcus aureus [5] | Staphylococcus aureus [9]
16 to 32 µg/mL: all other assays above

Reference: ChEMBL document CHEMBL4325893, “Synthesis and antibacterial profiles of targeted triclosan derivatives” (2019)
